Shown are actives, neighbours in structure and some others; about 1.5% of the full set was active somewhere.
APJ antag – APJ receptor antagonism | CHO-K1 APJ beta-arrestin complementation, luminescence | inhibition, % at 20 µM | 330,000 tested, 0.32% active;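 active = inhibition above about 40% at 20 µM, limit read from the data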;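 note: cells challenged with 10 nM apelin-13 agonist together with compound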
CCR6 antagonist – antagonists of human CCR6 receptor; CHO-K1 CCR6 PathHunter beta-arrestin, luminescence, CCL20-stimulated; 340,000 tested, 0.49% active; inhibition, % at 20 µM; P51684; AID 493098;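 active = compounds whose inhibition of the agonist-driven luminescence signal at 20 µM reaches about 50%, limit read from the data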;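 note: cells stimulated with CCL20 at 14 nM final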
EBI2 antag – antagonists of human EBI2 receptor; P32249; EBI2 beta-arrestin recruitment, luminescence, 7a,25-OHC stimulated; inhibition, % at 5 µM; 360,000 tested, 0.81% active; in the data active = inhibition above about 38%;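 note: enzyme fragment complementation signal reports receptor beta-arrestin coupling in cells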
CXCR6 block – inhibitors of human CXCR6 receptor; 360,000 tested, 0.36% active; AID 602244; O00574; CHO-K1 PathHunter CXCR6 beta-arrestin, luminescence; inhibition, % at 20 µM; in the data active = inhibition above about 34%, passing the limit was not always enough;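 note: antagonist mode with CXCL16 agonist at 10 nM final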
Target sequence (O00574 whole entry, looked up): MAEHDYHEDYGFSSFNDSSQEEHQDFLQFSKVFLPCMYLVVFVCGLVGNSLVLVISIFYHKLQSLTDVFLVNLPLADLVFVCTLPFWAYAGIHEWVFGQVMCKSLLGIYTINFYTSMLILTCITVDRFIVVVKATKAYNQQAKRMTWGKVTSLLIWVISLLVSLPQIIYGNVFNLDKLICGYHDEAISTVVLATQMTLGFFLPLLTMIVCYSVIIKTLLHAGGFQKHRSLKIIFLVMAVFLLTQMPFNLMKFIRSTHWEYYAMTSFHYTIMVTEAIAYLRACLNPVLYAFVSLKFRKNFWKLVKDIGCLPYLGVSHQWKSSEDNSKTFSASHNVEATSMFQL
iPSC survival up – hiPSC single-cell survival enhancement; ATPlite luminescence; 100% = ROCK inhibitor wells, 0% = DMSO; survival enhancement, % at 20 µM; 360,000 tested, 0.044% active; AID 602274; in the data active = survival enhancement above about 18%;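 note: cells exposed to compounds for 16 hours before the ATP read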
APJ agonist – agonists of human APJ apelin receptor; P35414; activation, % at 20 µM; CHO-K1 APJ PathHunter beta-arrestin, luminescence; 0% DMSO wells, 100% apelin; 330,000 tested, 0.11% active; AID 2520;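 active = activation more than six SD over the plate average, tested at 20 µM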
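system = engineered CHO-K1 APJ arrestin reporter cells | input = 1000 cells per well | timing = overnight seeding, 90 min compound at 25 °C, 1 h detection | measured by = enzyme-fragment complementation luminescence | read-out = beta-arrestin recruitment to APJ as agonist activity, luminescent signal | control set = negative DMSO alone, positive Apelin-13 at 10 nM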
EBI2 conf – confirmation of human EBI2 receptor antagonists; shares compounds with EBI2 antag; 2,400 tested, 29% active; inhibition, % at 5 µM; EBI2 beta-arrestin luminescence, 7a,25-OHC antagonism;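 active = inhibition of at least 50%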
EBI2 agonist – counter-screen for EBI2 antagonists: EBI2 agonist activity. shares compounds with EBI2 antag. EBI2-expressing cells, agonist mode, luminescence, 60 min; 0% vehicle, 100% 7α,25-dihydroxycholesterol control. activation, % at 5 µM. 2,400 tested, under 10 active. AID 652000;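 active = activation of at least 50%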
bGal counter – beta-galactosidase inhibition counter-screen. purified beta-galactosidase, luminescent Galacton Star, 15 min. 2,400 tested, 1% active. inhibition, % at 5 µM. shares compounds with EBI2 antag;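 active = replicate-average signal at least 3 plate SD below neutral wells, shown as high inhibition, flagging enzyme-inhibiting false positives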;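 note: higher means stronger loss of beta-gal luminescence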
Large screens that a line does not name were inactive (follow-up assays come after a bar, where shown).

O=P(O)(O)CN1CCNCCN(CP(=O)(O)O)CCNCC1	none (no result: APJ antag, APJ agonist)
Cc1ccc(OCC(=O)N2CCN(Cc3ccc4c(c3)OCO4)CC2)cc1	EBI2 antag 87.8 | EBI2 conf 60.5 | EBI2 agonist inactive | bGal counter inactive
CCOC(=O)[C@@H]1[C@H]2COc3ccc(Br)cc3[C@@H]2N2C(=O)N(c3cccc(C)c3)C(=O)[C@]12C	none
CC(=NNC(=S)N1CC2CCC(CC2)C1)c1nccs1	none (no result: APJ antag, APJ agonist)
O=C(COc1ccc(Cl)cc1)N1CCN(C2CCCC2)CC1	EBI2 antag 88.6 | EBI2 conf 67.1 | EBI2 agonist inactive | bGal counter inactive
COC(=O)C1=C(c2ccc(-c3ccccc3)c(F)c2)C[C@@H]2CC[C@H]1N2C(=O)NCCc1ccccc1	EBI2 antag 44.2 | EBI2 conf inactive | EBI2 agonist inactive | bGal counter inactive
COC(=O)C1=C(c2ccccc2OCc2ccccc2)C[C@@H]2CC[C@H]1N2C(=O)NCc1ccc(Cl)cc1	EBI2 antag 43.7 | EBI2 conf inactive | EBI2 agonist inactive | bGal counter inactive
O=C(COc1ccc(Cl)cc1)N1CCN(Cc2ccccc2)CC1	EBI2 antag 90.7 | EBI2 conf 65.5 | EBI2 agonist inactive | bGal counter inactive
COc1ccc(OCC(=O)N2CCN(Cc3ccc(SC)cc3)CC2)cc1	EBI2 antag 71.0 | EBI2 conf 50.5 | EBI2 agonist inactive | bGal counter inactive
CC(C)NS(=O)(=O)c1ccc(OCC(=O)N2CCN(Cc3ccccc3)CC2)cc1	none
CC(C)c1ccc(-n2c(O)c(C=NCCN3CCNCC3)c(=O)[nH]c2=S)cc1	none
Cc1ccc(OCC(=O)N2CCN(Cc3ccc([N+](=O)[O-])cc3)CC2)cc1	EBI2 antag 93.9 | EBI2 conf 70.8 | EBI2 agonist inactive | bGal counter inactive
CC1CCC(N2CCN(C(=O)COc3ccccc3)CC2)CC1 (stereo not drawn)	none
COc1ccccc1OCC(=O)N1CCN(Cc2ccc3c(c2)OCO3)CC1	none
Clc1cccc(NC2=NCCS2)c1	none (no result: APJ antag, CCR6 antagonist, APJ agonist)
COc1ccc(OCC(=O)N2CCN(Cc3ccc4c(c3)OCO4)CC2)cc1	EBI2 antag 86.3 | EBI2 conf 59.4 | EBI2 agonist inactive | bGal counter inactive
Cc1nc2cc(F)ccc2n1C1CCN(Cc2nnnn2CCc2ccccc2)CC1	none
N#Cc1ccc(OCC(=O)N2CCN(Cc3ccc4c(c3)OCO4)CC2)cc1	none
Cc1ccc(OCC(=O)N2CCN(CC3CC4C=CC3C4)CC2)cc1 (stereo not drawn)	EBI2 antag 84.2 | EBI2 conf 62.1 | EBI2 agonist inactive | bGal counter inactive
O=C(COc1ccccc1)N1CCN(CC2CC3C=CC2C3)CC1 (stereo not drawn)	none
Cc1nc2cc(C(F)(F)F)ccc2n1C1CCN(Cc2nnnn2CCc2ccccc2)CC1	EBI2 antag 37.2 | EBI2 conf inactive | EBI2 agonist inactive | bGal counter inactive
CC=C(C)C1(CCC)C(=O)NC(=S)NC1=O	none (no result: APJ antag, APJ agonist)
O=C(COc1ccccc1)N1CCN(CC2CC=CCC2)CC1 (stereo not drawn)	EBI2 antag 68.0 | EBI2 conf inactive | EBI2 agonist inactive | bGal counter inactive

Compound activity deposited in PubChem by Sanford-Burnham Center for Chemical Genomics.
